This is an account of results in ChEMBL document CHEMBL4393684, “Benzoic acid-derived nitrones: A new class of potential acetylcholinesterase inhibitors and neuroprotective agents” (Eur J Med Chem, 2019).

Active and inactive are the calls of the source. The calls are words filed in the database; no cut-off is given here.

The target of data set [1] is Cholinesterase (Equus caballus) (UniProt P81908). The data set can be described thus: Inhibition of equine serum BChE using butyrylthiocholine iodide as substrate at 50 uM incubated for 5 mins followed by substrate addition measured for 5 mins by Ellman's method. An outline of the steps: (§1)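 Ellman's colorimetric method. AChE came from Electrophorus electricus and BChE from equine serum. Compounds were tested up to 50 μM, the highest concentration.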
Sequence of Cholinesterase (Equus caballus) (P81908 whole entry): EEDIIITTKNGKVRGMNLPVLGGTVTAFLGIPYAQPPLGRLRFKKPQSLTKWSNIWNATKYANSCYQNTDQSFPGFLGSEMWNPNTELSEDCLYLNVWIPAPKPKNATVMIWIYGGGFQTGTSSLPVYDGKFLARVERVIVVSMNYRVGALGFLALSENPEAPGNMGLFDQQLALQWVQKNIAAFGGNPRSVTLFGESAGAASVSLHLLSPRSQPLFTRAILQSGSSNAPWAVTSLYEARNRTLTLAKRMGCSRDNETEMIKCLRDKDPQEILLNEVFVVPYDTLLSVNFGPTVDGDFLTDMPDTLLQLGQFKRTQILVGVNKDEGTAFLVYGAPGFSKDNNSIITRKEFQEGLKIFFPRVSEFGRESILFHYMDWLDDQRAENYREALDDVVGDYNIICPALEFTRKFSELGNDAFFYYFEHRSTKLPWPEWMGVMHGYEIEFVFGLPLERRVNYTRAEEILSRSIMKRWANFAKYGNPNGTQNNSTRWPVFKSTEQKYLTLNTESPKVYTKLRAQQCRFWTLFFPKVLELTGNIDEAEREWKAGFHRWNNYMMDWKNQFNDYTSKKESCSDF

For data set [2], the system named is HepG2. In words: Cytotoxicity against human HepG2 cells assessed as reduction in cell viability at 1 to 50 uM incubated for 24 hrs by resazurin dye based fluorescence assay. As to conditions: hepg2, 24 h. An outline of the steps: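 HepG2 hepatocellular carcinoma cells were exposed in culture medium to 1, 10 and 50 μM. Viability was measured as metabolic activity by resazurin reduction. Results are mean % of untreated control cells ± SEM (n = 4).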
For orientation: The colour change of resazurin is a common sign of viable cells or microbes.

Data set [3] relates to SH-SY5Y. In words: Cytotoxicity against human SH-SY5Y cells assessed as reduction in cell viability at 1 to 50 uM incubated for 24 hrs by MTT assay. The class given is cell-based. An outline of the steps: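 Differentiated human SH-SY5Y neuroblastoma cells were exposed in culture medium to 1, 10 and 50 μM for 24 h. Viability was read as metabolic activity by MTT reduction. Untreated cells served as control, and results are mean % of untreated controls ± SEM (n = 4).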
(Tetrazolium dyes change colour on reduction, which living cells bring about.)

Data set [4] concerns the target Acetylcholinesterase (Electrophorus electricus) (UniProt O42275). In words: Inhibition of electric eel AChE using acetylthiocholine iodide as substrate at 50 uM incubated for 5 mins followed by substrate addition measured for 5 mins by Ellman's method. An outline of the steps:
as §1
A general note: In Ellman's method for cholinesterases, released thiocholine reacts with DTNB.

Data set [5] relates to SH-SY5Y. The data set can be described thus: Neuroprotective activity against H2O2-induced oxidative stress in human SH-SY5Y cells assessed as metabolic stability at 10 to 100 uM incubated for 24 hrs by resazurin dye based fluorescence assay relative to control. The class given is functional. An outline of the steps:
(§2)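 Differentiated SH-SY5Y cells were given test compounds at 10, 50 and 100 μM. Two protocols were used: 24 h compound pre-incubation then stressor, or stressor first then 24 h compound. Stressors were H2O2 1 mM, t-BHP 200 μM, ROT/AA 1 μM or DOX 1 μM, each for 4 h. Resazurin reduction was read as % of untreated control, four independent experiments, one-way ANOVA.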

Data set [6] relates to SH-SY5Y. In words: Neuroprotective activity against t-BHP-induced oxidative stress in human SH-SY5Y cells assessed as metabolic stability at 10 to 100 uM incubated for 24 hrs by resazurin dye based fluorescence assay relative to control. It is filed as functional. An outline of the steps:
as §2

The target in data set [7] is Acetylcholinesterase (Electrophorus electricus) (UniProt O42275). In words: Mixed inhibition of electric eel AChE assessed as decrease in Vmax of substrate at 7.5 to 30 uM using acetylthiocholine iodide as substrate incubated for 5 mins followed by substrate addition measured for 5 mins by double reciprocal Lineweaver-Burk plot analysis.
Sequence of Acetylcholinesterase (Electrophorus electricus) (O42275 24-633 limits assumed): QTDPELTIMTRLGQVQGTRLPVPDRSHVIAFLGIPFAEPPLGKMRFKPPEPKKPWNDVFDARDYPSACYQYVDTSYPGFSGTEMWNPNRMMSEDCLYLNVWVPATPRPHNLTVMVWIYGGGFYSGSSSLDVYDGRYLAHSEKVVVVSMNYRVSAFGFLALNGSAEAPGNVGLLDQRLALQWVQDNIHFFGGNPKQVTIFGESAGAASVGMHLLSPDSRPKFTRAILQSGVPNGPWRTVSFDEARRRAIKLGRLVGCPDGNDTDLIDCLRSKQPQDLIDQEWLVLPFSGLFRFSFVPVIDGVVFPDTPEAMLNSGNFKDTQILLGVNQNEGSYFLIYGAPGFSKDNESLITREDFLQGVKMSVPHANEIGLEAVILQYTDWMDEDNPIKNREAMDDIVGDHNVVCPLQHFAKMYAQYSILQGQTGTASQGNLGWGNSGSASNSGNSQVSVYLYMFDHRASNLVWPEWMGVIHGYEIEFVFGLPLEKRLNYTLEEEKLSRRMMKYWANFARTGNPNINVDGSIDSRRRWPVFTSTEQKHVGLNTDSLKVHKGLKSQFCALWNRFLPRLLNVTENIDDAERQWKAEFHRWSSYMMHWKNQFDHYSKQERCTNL
The target is the same in data set [8]. In words: Mixed inhibition of electric eel AChE assessed as decrease in Km of substrate at 7.5 to 30 uM using acetylthiocholine iodide as substrate incubated for 5 mins followed by substrate addition measured for 5 mins by double reciprocal Lineweaver-Burk plot analysis.
Data set [9] concerns SH-SY5Y. In words: Neuroprotective activity against ROT/AA-induced oxidative stress in human SH-SY5Y cells assessed as metabolic stability at 10 to 100 uM incubated for 24 hrs by resazurin dye based fluorescence assay relative to control. The class given is functional. An outline of the steps:
as §2

Data set [10] concerns SH-SY5Y. In words: Neuroprotective activity against DOX-induced oxidative stress in human SH-SY5Y cells assessed as metabolic stability at 10 to 100 uM incubated for 24 hrs by resazurin dye based fluorescence assay relative to control. The class given is functional. An outline of the steps:
as §2

Data set [11] addresses Acetylcholinesterase (Electrophorus electricus, UniProt O42275). In words: Inhibition of electric eel AChE assessed as inhibition constant using acetylthiocholine iodide as substrate pretreated for 5 mins followed by substrate addition measured for 5 mins by Dixon plot analysis.
Data set [12] concerns the target Acetylcholinesterase (Electrophorus electricus) (UniProt O42275). The data set can be described thus: Noncompetitive inhibition of electric eel AChE assessed as effect on Km of substrate at 5 to 20 uM using acetylthiocholine iodide as substrate incubated for 5 mins followed by substrate addition measured for 5 mins by double reciprocal Lineweaver-Burk plot analysis.

For data set [13] the target is unchanged. The data set can be described thus: Noncompetitive inhibition of electric eel AChE assessed as decrease in Vmax for substrate at 5 to 20 uM using acetylthiocholine iodide as substrate incubated for 5 mins followed by substrate addition measured for 5 mins by double reciprocal Lineweaver-Burk plot analysis.
For data set [14], the system named is SH-SY5Y. The data set can be described thus: Neuroprotective activity against t-BHP-induced oxidative stress in human SH-SY5Y cells assessed as metabolic stability incubated for 24 hrs by resazurin dye based fluorescence assay relative to control. The class given is functional, cell-based. An outline of the steps:
as §2

Sequence of Acetylcholinesterase (O42275 whole entry): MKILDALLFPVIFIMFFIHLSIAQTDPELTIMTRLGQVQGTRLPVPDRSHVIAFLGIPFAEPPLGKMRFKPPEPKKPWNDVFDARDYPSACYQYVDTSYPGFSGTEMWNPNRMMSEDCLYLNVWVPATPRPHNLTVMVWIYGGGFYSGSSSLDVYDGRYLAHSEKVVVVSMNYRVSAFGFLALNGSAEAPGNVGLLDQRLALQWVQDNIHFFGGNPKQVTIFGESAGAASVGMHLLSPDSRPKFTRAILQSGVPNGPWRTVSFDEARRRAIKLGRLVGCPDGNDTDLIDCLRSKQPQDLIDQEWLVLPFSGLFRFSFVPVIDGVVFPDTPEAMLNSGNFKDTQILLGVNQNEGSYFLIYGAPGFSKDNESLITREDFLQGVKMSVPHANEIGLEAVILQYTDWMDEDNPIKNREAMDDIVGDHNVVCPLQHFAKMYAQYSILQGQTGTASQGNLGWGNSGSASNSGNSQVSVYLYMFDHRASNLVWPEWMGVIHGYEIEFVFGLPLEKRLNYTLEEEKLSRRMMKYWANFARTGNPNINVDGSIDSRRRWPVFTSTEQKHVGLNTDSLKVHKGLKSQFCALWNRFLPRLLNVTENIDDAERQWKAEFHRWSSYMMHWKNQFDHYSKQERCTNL

Turning to `COc1ccc(C(=O)NCCCCC/C=[N+](\[O-])C2CCCCC2)cc1`, the inhibition entry in [1] and in data set [4] was “inactive” each time. The Activity entry in data set [2] and in data set [3] was “Non-Toxic” in each case.

Take `COc1cc(C(=O)NCCCCC/C=[N+](\[O-])C(C)(C)C)cc(OC)c1OC`: the outcome in data set [5], in data set [6], in [9] and in data set [10] was inactive. Moreover, in [1], the inhibition result was “inactive”. The Activity result in data set [2] is “Non-Toxic”; in data set [3], 107 to 122%. The inhibition result in data set [7] and in data set [8] was “Active” each time.

`COc1cc(C(=O)NCCCCCCCCC/C=[N+](\[O-])C(C)(C)C)cc(OC)c1OC`: the inhibition entry in [1] was “inactive”. The Activity entry in data set [2] and in data set [3] was “Non-Toxic” in each case.

Consider `COc1ccc(C(=O)NCCCCCCC/C=[N+](\[O-])C(C)(C)C)cc1OC`, for which the inhibition result in [1] was “inactive”. Besides, the Activity result in data set [2] and in [3] was “Non-Toxic” in each case.

Turning to `COc1ccc(C(=O)NCCCCCCCCC/C=[N+](\[O-])C(C)(C)C)cc1OC`, the inhibition result in [1] was “inactive”. The Activity entry in data set [2] and in data set [3] was “Non-Toxic” each time.

Regarding `COc1ccc(C(=O)NCCCCC/C=[N+](\[O-])Cc2ccccc2)cc1OC`, the inhibition entry in [1] and in data set [4] was “inactive” each time. Further, the Activity entry in data set [2] and in data set [3] was “Non-Toxic” each time.

In the case of `COc1cccc(C(=O)NCCCCC/C=[N+](\[O-])C(C)(C)C)c1`, the inhibition result in data set [1] is “inactive”. Moreover, the Activity result in data set [2] and in [3] was “Non-Toxic” each time.

On to `COc1cccc(C(=O)NCCCCC/C=[N+](\[O-])Cc2ccccc2)c1`, for which the inhibition entry in [1] and in data set [4] was “inactive” each time. In addition, the Activity entry in data set [2] and in data set [3] was “Non-Toxic” throughout.

For `COc1ccc(C(=O)NCCCCC/C=[N+](\[O-])Cc2ccccc2)cc1`, the inhibition result in data set [1] and in data set [4] was “inactive” each time. The Activity result in data set [2] and in data set [3] was “Non-Toxic” each time.

Regarding `O=C(NCCCCC/C=[N+](\[O-])C1CCCCC1)c1ccccc1`, the inhibition entry in [1] and in data set [4] was “inactive” in each case. The Activity entry in data set [2] and in [3] was “Non-Toxic” in each case.

With `COc1cc(C(=O)NCCCCCCC/C=[N+](\[O-])C(C)(C)C)cc(OC)c1OC`, the inhibition result in data set [1] was “inactive”. The Activity entry in [2] and in [3] was “Non-Toxic” in each case.

In the case of `COc1cc(C(=O)NCCCCC/C=[N+](\[O-])C2CCCCC2)cc(OC)c1OC`, the inhibition entry in data set [1] and in data set [4] was “inactive” in each case. In addition, the Activity entry in data set [2] and in [3] was “Non-Toxic” in each case.

Turning to `COc1cccc(C(=O)NCCCCC/C=[N+](\[O-])C2CCCCC2)c1`, the inhibition entry in data set [1] and in [4] was “inactive” in each case. The Activity result in data set [2] and in [3] was “Non-Toxic” each time.

On to `COc1ccc(C(=O)NCCCCC/C=[N+](\[O-])C2CCCCC2)cc1OC`, for which the inhibition entry in data set [1] and in data set [4] was “inactive” each time. Besides, the Activity result in data set [2] and in data set [3] was “Non-Toxic” throughout.

With `COc1ccc(C(=O)NCCCCC/C=[N+](\[O-])C(C)(C)C)cc1`, in [1], the inhibition entry is “inactive”. The Activity result in [2] and in data set [3] was “Non-Toxic” in each case.

In the case of `COc1cc(C(=O)NCCCCC/C=[N+](\[O-])Cc2ccccc2)cc(OC)c1OC`, the inhibition entry in [1] and in data set [4] was “inactive” each time. Further, the Activity result in data set [2] and in data set [3] was “Non-Toxic” each time.

`O=C(NCCCCC/C=[N+](\[O-])Cc1ccccc1)c1ccccc1`: the inhibition result in data set [1] and in data set [4] was “inactive” in each case. The Activity result in [2] and in [3] was “Non-Toxic” throughout.

As to `COc1ccc(C(=O)NCCCCC/C=[N+](\[O-])C(C)(C)C)cc1OC`, the Ki (commonly a dissociation constant, usually derived from enzyme kinetics or from competition with a known ligand) in [11] stood at 5.2 µM. For the same compound, the Activity is 50.3% in data set [5]; “Non-Toxic” in [2]; 44.3% in [6]; 107 to 122% in data set [3]; “Dose-dependent effect” in [14]; 20.7% in [9]. The Activity in [10] came out at 32.9%. The inhibition result in data set [1] is “inactive”. Further, the inhibition entry in data set [12] and in data set [13] was “Active” in each case.

As for `CC(C)(C)/[N+]([O-])=C/CCCCCNC(=O)c1ccccc1`, the inhibition result in data set [1] and in data set [4] was “inactive” in each case. Further, the Activity result in [2] and in [3] was “Non-Toxic” in each case.
